From ChEMBL document CHEMBL1250478 (J Med Chem, 2010)
Activity calls are given as the source filed them. The calls are words filed in the database; no cut-off is given here.

Columns and labels:
[1] = Therapeutic index, ratio of IC50 for mice (Mus musculus) spleen lymphocytes to IC50 for chloroquine-resistant Plasmodium falciparum Dd2; assay type: tissue-based; details: read-out: Ratio IC50
[2] = tested on: Plasmodium falciparum; assay: Ratio of compound IC50 to chloroquine IC50 for chloroquine-sensitive Plasmodium falciparum D6; assay type: functional
[3] = tested on: Plasmodium falciparum; assay: Ratio of compound IC50 to chloroquine IC50 for chloroquine-resistant Plasmodium falciparum 7G8; assay type: functional
[4] = tested on: Plasmodium falciparum; assay: Ratio of compound IC50 to chloroquine IC50 for chloroquine-resistant Plasmodium falciparum Dd2; assay type: functional
[5] = tested on: Plasmodium berghei; assay: Antiplasmodial activity against Plasmodium berghei infected in NMRI mice (Mus musculus) assessed as survival rate at 30 mg/kg, subcutaneously administered as single dose; assay type: functional; details: route subcutaneous
Procedure, shortened: (§1)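 P. berghei blood diluted in saline to 10^8 parasitized erythrocytes/mL; 0.2 mL given i.v. to groups of 3 female NMRI mice (controls 5). Compounds dosed at 10 ml/kg either once on day 1 (oral gavage or subcutaneous) or orally at 4, 24, 48, 72 h post-infection. Parasitemia read by FACS on 100,000 RBCs from tail blood on day 3 (single dose) or day 4 (quadruple dose). Activity = % reduction versus control mean. Survival monitored to 30 days.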

[6] = Drug level in NMRI mice (Mus musculus) erythrocytes infected with chloroquine-sensitive Plasmodium falciparum D6 after 1 hr; assay type: ADME, cell-based; details: erythrocyte
Procedure, shortened: (§2)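 Sorbitol-synchronized mature trophozoites (about 10% parasitemia) in 5 mL complete medium, drug at about 5 µM initial medium concentration. Medium sampled over time and analyzed by C18 HPLC. NH4Cl (10 mM) added 10 min before sampling to release accumulated drug; uptake is the difference from the 1 h level. DV concentration assumes 6 × 10^7 PRBCs and a 4 fL DV. Accumulation ratio is DV/medium concentration.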

[7] = tested on: Plasmodium berghei; assay: Antiplasmodial activity against Plasmodium berghei infected in NMRI mice (Mus musculus) assessed as survival rate at 30 mg/kg, perorally administered as single dose; assay type: functional; details: route oral; procedure, shortened: as §1
[8] = Drug level in erythrocytes infected with chloroquine-resistant Plasmodium falciparum Dd2 after 1 hr; details: erythrocyte
[9] = tested on: Plasmodium falciparum; assay: Antiplasmodial activity against synchronized chloroquine-sensitive Plasmodium falciparum D6 infected in NMRI mice (Mus musculus) RBC assessed as inhibition of hemozoin formation at 1000 nM after 24 hrs by colorimetric analysis; assay type: functional, organism-based
Procedure, shortened: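 D6 cultures synchronized with sorbitol, held at 1% hematocrit, drug-treated 24 h at 37 °C. Parasites freeze-thawed, then lysed 30 min at 37 °C in saponin/Triton X-100 buffer. Hemozoin pelleted at 215,000 g, washed with acetone and PBS, dissolved 2 h in 0.2 N NaOH. Heme read at A400 (ε 91,000 cm-1M-1) and expressed per parasitized erythrocyte. A 0 h culture gave the baseline.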

[10] = tested on: Plasmodium falciparum; assay: Antiplasmodial activity against synchronized chloroquine-resistant Plasmodium falciparum Dd2 infected in NMRI mice (Mus musculus) RBC assessed as inhibition of hemozoin formation at 1000 nM after 24 hrs by colorimetric analysis; assay type: functional, organism-based
Procedure, shortened: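 Sorbitol-synchronized D6 and Dd2 cultures at 1% hematocrit were drug-treated for 24 h at 37 °C. Parasites were freed by freeze-thaw and saponin/Triton lysis buffer (37 °C, 30 min). Hemozoin was pelleted at 215,000 g, washed with acetone and PBS, then dissolved in 0.2 N NaOH. Heme was quantified by A400 (ε 91,000 cm-1M-1) per parasitized erythrocyte. Baseline was taken from 0 h culture.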

[11] = tested on: Plasmodium berghei; assay: Antiplasmodial activity against Plasmodium berghei infected in NMRI mice (Mus musculus) assessed as survival rate at 30 mg/kg, perorally administered as 4 consecutive doses measured post last dose; assay type: functional; details: route oral; procedure, shortened: as §1
[12] = tested on: Plasmodium falciparum; assay: Antiplasmodial activity against chloroquine-sensitive Plasmodium falciparum D6 early trophozoites infected in NMRI mice (Mus musculus) RBC assessed as inhibition of hemozoin formation at 100 nM after 24 hrs by microscopic analysis; assay type: functional, organism-based
Procedure, shortened: (§3)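 Ring-stage D6 parasites synchronized with 5% sorbitol, suspended at 1% hematocrit and drug added from 1 mM stock. Incubated 24 h at 37 °C under 5% O2/5% CO2/90% N2 alongside a no-drug control. Giemsa-stained smears were used for parasitemia and for microscopic examination of hemozoin and parasite morphology.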

[13] = tested on: Plasmodium falciparum; assay: Antiplasmodial activity against chloroquine-resistant Plasmodium falciparum Dd2 early trophozoites infected in NMRI mice (Mus musculus) RBC assessed as inhibition of hemozoin formation at 100 nM after 24 hrs by microscopic analysis; assay type: functional, organism-based
Procedure, shortened: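 D6 and Dd2 cultures synchronized to ring stage with 5% sorbitol, suspended at 1% hematocrit and exposed to drug (from 1 mM stock) for 24 h at 37 °C under 5% O2/5% CO2/90% N2. Giemsa-stained smears examined by microscopy for hemozoin, parasitemia and parasite morphology.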

[14] = tested on: Plasmodium berghei; assay: Antiplasmodial activity against Plasmodium berghei infected in NMRI mice (Mus musculus) assessed as parasitaemia level at 30 mg/kg, perorally administered as single dose measured after 3 days relative to control; assay type: functional; details: route oral; procedure, shortened: as §1
[15] = tested on: Plasmodium berghei; assay: Antiplasmodial activity against Plasmodium berghei infected in NMRI mice (Mus musculus) assessed as parasitaemia level at 30 mg/kg, subcutaneously after 3 days relative to control; assay type: functional; details: route subcutaneous; procedure, shortened: as §1
[16] = tested on: Plasmodium berghei; assay: Antiplasmodial activity against Plasmodium berghei infected in NMRI mice (Mus musculus) assessed as parasitaemia level at 30 mg/kg, perorally administered as 4 consecutive doses measured after 3 days post last dose relative to control; assay type: functional; details: route oral; procedure, shortened: as §1
[17] = target: Heme; assay: Binding affinity to heme after 4 hrs by equilibrium binding assay
Procedure, shortened: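 Heme stock in NaOH, diluted to 5 µM in 100 mM phosphate buffer pH 5.7 and equilibrated 4 h. Optical titration by successive addition of compound, with pH held within ±0.05. Apparent dissociation constants from nonlinear least-squares fitting, assuming 2:1 heme:drug stoichiometry.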

[18] = Solubility of the compound; assay type: physicochemical
[19] = Inhibition of beta-hematin formation after 24 hrs; assay type: functional
Procedure, shortened: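 40 µM heme in 0.67 M sodium acetate pH 4.8 with 0.0005 g/L Tween20, compound at 0–1000 µM. Incubated 24 h at 37 °C in the dark, then read at 415/630 nm. IC50 taken as (Dmax − Dinitial)/2. Duplicate assays, run twice.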

[20] = tested on: Plasmodium berghei; assay: Antiplasmodial activity against Plasmodium berghei infected in NMRI mice (Mus musculus) assessed as parasitaemia level at 44 mg/kg, perorally administered as 4 consecutive doses measured after 4 days post last dose relative to control; assay type: functional; details: route oral
[21] = tested on: Plasmodium berghei; assay: Antiplasmodial activity against Plasmodium berghei infected in NMRI mice (Mus musculus) assessed as survival rate at 44 mg/kg, perorally administered as 4 consecutive doses measured post last dose; assay type: functional; details: route oral; procedure, shortened: as §1
[22] = Drug level in chloroquine-sensitive Plasmodium falciparum D6 digestive vacuole assessed as ratio of drug level in vacuole to medium at 5 uM after 1 hr; assay type: ADME; details: plasmodium falciparum d6, 1 h; procedure, shortened: as §2
[23] = tested on: Plasmodium falciparum; assay: Inhibition of hemozoin formation in early trophozoites of chloroquine-sensitive Plasmodium falciparum D6 infected in RBC assessed as enlarged digestive vacuole at 100 nM after 24 hrs by microscopic analysis; assay type: functional, organism-based; procedure, shortened: as §3
[24] = Drug level in chloroquine-sensitive Plasmodium falciparum Dd2 digestive vacuole assessed as ratio of drug level in vacuole to medium at 5 uM after 1 hr; assay type: ADME; details: plasmodium falciparum dd2, 1 h, in the assay text read “chloroquine-resistant” for “chloroquine-sensitive”; procedure, shortened: as §2
[25] = Drug level in chloroquine-sensitive Plasmodium falciparum D6 digestive vacuole after 1 hr; assay type: ADME; details: plasmodium falciparum d6, 1 h; procedure, shortened: as §2

| SMILES | selectivity ratio [1] | Ratio IC50 [2] | Ratio IC50 [3] | Ratio IC50 [4] | Kd [17] [µM] | IC50 [19] [µM] | also measured |
| --- | --- | --- | --- | --- | --- | --- | --- |
| Clc1ccc2c(NCCCN3CCN(CC(c4ccccc4)c4ccccc4)CC3)ccnc2c1 | 6970 | 0.5 | 3.4 | 3.3 |  |  |  |
| Clc1ccc2c(NCCCN3CCNCC3)ccnc2c1 | 3380 | 4.3 |  | 6.8 |  |  |  |
| CCN(CC)CCCC(C)Nc1ccnc2cc(Cl)ccc12 (stereo unspecified) [CHLOROQUINE] |  |  |  |  |  |  | Survival [5]: 10 days; Drug uptake [6]: 0.7 ×10⁻⁸ mol; Survival [7]: 9 days; Drug uptake [8]: 0.5 ×10⁻⁸ mol; inhibition [9]: Active; inhibition [10]: Active; Survival [11]: 23 days; inhibition [12]: inactive; inhibition [13]: inactive |
| Clc1ccc2c(NCCCN3CCN(C(c4ccccc4)(c4ccccc4)c4ccccc4)CC3)ccnc2c1 | 13600 | 2 | 10 | 4.2 | 5.4 |  | Survival [5]: 3 days; Survival [7]: 7 days; Activity [14]: 99.7%; Survival [11]: 20 days; Activity [15]: <40%; Activity [16]: >99.9%; solubility [18]: Insoluble |
| Clc1ccc(C(c2ccccc2)N2CCN(CCNc3ccnc4cc(Cl)ccc34)CC2)cc1 (stereo unspecified) | 700 | 2.6 | 10 | 2 |  |  |  |
| Clc1ccc(C(c2ccccc2)N2CCCN(CCCNc3ccnc4cc(Cl)ccc34)CC2)cc1 (stereo unspecified) | 158 | 6.6 | 22 | 5.7 |  |  |  |
| CN(CCCN1c2ccccc2CCc2ccccc21)CCNc1ccnc2cc(Cl)ccc12 | 269 | 3.6 | 21 | 5.2 | 7.3 | 10 |  |
| OCCN1CCN(C(c2ccccc2)c2ccccc2)CC1 | > 50 | >2500 | >2500 | >2500 |  |  |  |
| Clc1ccc2c(NCCN3CCCN(C4c5ccccc5-c5ccccc54)CC3)ccnc2c1 | 260 | 9.2 | 41 | 9.6 |  |  |  |
| Fc1ccc(C(c2ccc(F)cc2)N2CCN(CCCNc3ccnc4cc(Cl)ccc34)CC2)cc1 | 1710 | 2 | 34 | 2.4 |  |  |  |
| Clc1ccc2c(NCCCCN3CCN(C(c4ccccc4)c4ccccc4)CC3)ccnc2c1 | 846 | 1.3 | 7.2 | 1.3 |  |  |  |
| Clc1ccc2c(NCCN3CCC(NC(c4ccccn4)c4ccccn4)CC3)ccnc2c1 | 7310 | 1.1 | 7.4 | 3.9 | 1 | 2 | Activity [20]: >99.9%; Survival [21]: >30 days |
| Clc1ccc2c(NCCCN3CCN(C4C5CC6CC(C5)CC4C6)CC3)ccnc2c1 (stereo unspecified) | 69400 | 0.8 | 10 | 1.8 | 2.5 | 14 |  |
| Clc1ccc2c(NCCCN3CCCN(C4c5ccccc5-c5ccccc54)CC3)ccnc2c1 | 167 | 21 | 56 | 15 |  |  |  |
| Clc1ccc(C(c2ccccc2)N2CCN(CCCNc3ccnc4cc(Cl)ccc34)CC2)cc1 (stereo unspecified) | 229 | 3.2 | 12 | 3.5 |  |  |  |
| CN(CCCNc1ccnc2cc(Cl)ccc12)CCCN1c2ccccc2CCc2ccccc21 | 132 | 2.9 | 4 | 5.3 | 8.6 | 9 | Ratio [22]: 32000; Survival [5]: 7 days; Drug uptake [6]: 1.6 ×10⁻⁸ mol; Survival [7]: 3 days; inhibition [23]: Active; Drug uptake [8]: 1.8 ×10⁻⁸ mol; Ratio [24]: 38000; Activity [14]: <40%; Survival [11]: 8 days; inhibition [12]: inactive; Activity [15]: 92%; Drug uptake [25]: 65000 µM; Activity [16]: 96% |
| Clc1ccc2c(NCCCN3CCCN(C(c4ccccc4)c4ccccc4)CC3)ccnc2c1 | 171 | 4.8 | 15 | 4.1 |  |  |  |
| Clc1ccc2c(NCCCN3CCN(C(c4ccccc4)c4ccccc4)CC3)ccnc2c1 | 423 | 1.9 | 11 | 2.6 | 3 | 3.5 |  |
| Clc1ccc2c(NCCN3CCN(C(c4ccccc4)c4ccccc4)CC3)ccnc2c1 | 528 | 1 | 4.3 | 3.6 | 3.3 | 2.5 | Survival [5]: 3 days; Survival [7]: 8 days; Activity [14]: >99.9%; Survival [11]: 16 days; Activity [15]: <40%; Activity [16]: >99.9% |
